Measurements gathered from unrelated publications.
Target: Interleukin-1 receptor-associated kinase 3 (IRAK3, Homo sapiens, UniProt Q9Y616)
Sequence (Q9Y616 1-596, as in one of the studies): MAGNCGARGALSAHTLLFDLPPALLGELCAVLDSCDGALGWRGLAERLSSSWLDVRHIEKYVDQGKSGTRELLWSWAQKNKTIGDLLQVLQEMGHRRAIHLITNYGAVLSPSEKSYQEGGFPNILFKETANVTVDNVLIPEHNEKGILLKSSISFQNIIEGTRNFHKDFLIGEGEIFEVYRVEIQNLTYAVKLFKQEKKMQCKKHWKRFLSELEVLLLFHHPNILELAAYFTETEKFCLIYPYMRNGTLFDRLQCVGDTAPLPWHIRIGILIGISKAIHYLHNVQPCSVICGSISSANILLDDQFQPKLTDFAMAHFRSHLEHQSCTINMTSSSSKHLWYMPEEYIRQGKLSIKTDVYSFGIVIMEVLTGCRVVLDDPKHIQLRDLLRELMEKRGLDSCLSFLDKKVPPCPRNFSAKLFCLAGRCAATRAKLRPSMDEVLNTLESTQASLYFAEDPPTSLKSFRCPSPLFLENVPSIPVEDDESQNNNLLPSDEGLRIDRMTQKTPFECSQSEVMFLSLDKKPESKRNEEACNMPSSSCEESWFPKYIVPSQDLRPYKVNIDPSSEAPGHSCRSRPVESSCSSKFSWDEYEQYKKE

| SMILES | observed | technique | tested at | remaining binding |
| --- | --- | --- | --- | --- |
| COc1ccnn2ncc(-c3ccnc(N(C)C)n3)c12 | binding |  | 1 µM | 91% |
| Cc1cnc(Nc2ccc(C(=O)N3CCC(N4CCCC4)CC3)cc2)nc1-c1cc2ccccc2s1 | binding | competition with immobilised ligand | 1 µM | 5.3% |
| CNC(=O)[C@@H]1CC[C@@H](n2c(-c3ccc4cnccc4c3)nc3ccc(C(=O)NCc4cccc(C(N)=O)c4)cc32)C1 | binding | competition with immobilised ligand | 1 µM | 97% |
| FC(F)(F)Oc1cccc(-c2cnc3ccc(-c4ccncc4)nn23)c1 | cell-free assay | competition with immobilised ligand | 5 µM | 7.6% |
| N#Cc1ccc(Nc2ccc3[nH]c(=O)[nH]c3c2)c(Cl)c1 | cell-free assay | competition with immobilised ligand | 1 µM | 94% |
| C[C@H]1CCN(c2nccc(-c3cnn4ncccc34)n2)C1 | binding |  | 1 µM | 52% |
| C=CC(=O)N1CCC(C(=O)NCC(=O)N2CCN(c3nc(-c4cnc(N)nc4C(F)F)nc(N4CCOCC4)n3)CC2)CC1 | binding | competition with immobilised ligand | 1 µM | 89% |
| COc1cnc(Nc2cccc(S(N)(=O)=O)c2)nc1N1CCN(c2ccccc2)CC1 | binding | competition with immobilised ligand | 1 µM | 100% |
| c1cnn2ncc(-c3ccnc(N4CCC45COC5)n3)c2c1 | binding |  | 1 µM | 36% |
| O=C(NCCCN1CCOCC1)c1ccc(Nc2ncc(Cl)c(-c3ccc(Cl)s3)n2)cc1 | binding | competition with immobilised ligand | 1 µM | 13% |
| Cn1nc(C(F)(F)F)cc1-c1cnc(N2CCc3cc(S(=O)(=O)Nc4c(F)cc(Cl)cc4F)cc(N4CCCC4=O)c32)nc1 | cell-free assay | competition with immobilised ligand | 1 µM | 100% |
| O=C(c1ccc(Nc2ncc(Cl)c(-c3ccc(Cl)s3)n2)cc1)N1CCC(N2CCCC2)CC1 | binding | competition with immobilised ligand | 1 µM | 1.6% |
| CS(=O)(=O)N1CCCC(NC(=O)[C@H](CCC2CCCCC2)NC(=O)c2ccc(CNc3ncnc4c3nnn4-c3ccccc3)cc2)C1 (stereo partly drawn) | cell-free assay | competition with immobilised ligand | 0.1 µM | 100% |
| Cc1cnn2ncc(-c3ccnc(N(C)C)n3)c2c1 | binding |  | 1 µM | 70% |
| CN(c1ccnc(CNc2nc(Nc3ccc4c(c3)CC(=O)N4)ncc2C(F)(F)F)n1)S(C)(=O)=O | cell-free assay | competition with immobilised ligand | 1 µM | 11% |
| O=C(NCC1CCOCC1)c1n[nH]cc1NC(=O)c1c(F)cccc1F | binding | competition with immobilised ligand | 1 µM | 92% |
| CN(C(=O)c1ccccc1)c1cc(N(C)c2ccc3c(c2)CCc2ccc(C(=O)NCCN4CCOCC4)cc2C3=O)ccc1F | cell-free assay | competition with immobilised ligand | 1 µM | 91% |
| CN(C)c1ncc(F)c(-c2cnn3ncccc23)n1 | binding |  | 1 µM | 100% |
| Nc1ncc2c(n1)-c1c([nH]c3ccc(C#CC4CC4)cc13)CCCC2 | binding | competition with immobilised ligand | 1 µM | 71% |
| CNC(=O)Nc1ccc2c(c1)CC[C@@]21OC(=O)N(CC(=O)N(Cc2ccc(F)cc2)[C@@H](C)C(F)(F)F)C1=O | cell-free assay | competition with immobilised ligand | 1 µM | 95% |
| CN(C)c1nccc(-c2cnn3ncccc23)n1 | binding |  | 1 µM | 100% |
